Assay outcomes (PubChem BioAssay)
Hep lipid drop: modulators of hepatic lipid droplet formation. AML12 mouse hepatocytes, oleate lipid droplets, BODIPY imaging. inhibition, % at 6.5 µM. 0.4% of 240,000 active;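 active = lipid droplet intensity inhibited by at least 50%, with more than 500 cells counted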
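Technique: fluorescence imaging, 20x objective, two fields per well / Assay system: AML12 hepatocytes (mouse) / Measure: % inhibition of lipid droplet signal / Doses: 6.5 µM single-point dosing / Incubation: overnight exposure / Reagent: 100 µM oleic acid challenge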
FXIIa inh 1536: inhibitors of human coagulation factor XIIa; AID 800; 0.3% of 220,000 active; purified FXIIa, Boc-QGR-AMC fluorogenic substrate, 2 h; inhibition, % at 5 µM; in the data active = inhibition above about 40%;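 also: 0% = enzyme with no compound and 100% = blank without enzyme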
FXIa inh: factor XIa (human) inhibition. P03951. inhibition, % at 5 µM. 0.14% of 220,000 active. AID 798. purified FXIa, Boc-Glu-Ala-Arg-AMC fluorogenic substrate;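 active = inhibition of at least 40%; inactive = inhibition below 40%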;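 also: fluorescence of freed AMC excited at 355 nm; 0% = enzyme without compound and 100% = no enzyme blank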
Target sequence (P03951 19-387 limits assumed): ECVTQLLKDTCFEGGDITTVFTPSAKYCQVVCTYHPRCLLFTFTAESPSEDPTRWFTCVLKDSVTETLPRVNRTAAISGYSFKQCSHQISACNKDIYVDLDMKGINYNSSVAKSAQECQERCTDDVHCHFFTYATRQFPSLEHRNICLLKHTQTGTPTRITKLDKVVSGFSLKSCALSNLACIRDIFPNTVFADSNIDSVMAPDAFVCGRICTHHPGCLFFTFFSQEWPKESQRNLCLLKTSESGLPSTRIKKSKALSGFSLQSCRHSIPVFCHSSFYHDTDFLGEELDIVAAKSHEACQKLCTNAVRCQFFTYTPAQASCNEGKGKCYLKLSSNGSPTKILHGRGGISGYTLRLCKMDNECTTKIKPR
Target sequence (P03951 388-625 limits assumed): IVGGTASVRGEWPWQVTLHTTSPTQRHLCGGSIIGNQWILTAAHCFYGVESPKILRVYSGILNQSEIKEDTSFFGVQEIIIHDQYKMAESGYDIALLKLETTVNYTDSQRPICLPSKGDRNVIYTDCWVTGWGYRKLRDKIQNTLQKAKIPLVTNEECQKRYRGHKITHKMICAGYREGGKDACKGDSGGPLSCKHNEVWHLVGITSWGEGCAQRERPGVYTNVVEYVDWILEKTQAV
KLK5 inh: kallikrein 5 (human) inhibition; Q9Y337; recombinant hK5, fluorogenic AMC substrate cleavage; inhibition, % at 5 µM; 0.59% of 210,000 active;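 active = inhibition of 40% or more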;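 also: 0% = enzyme controls without compound and 100% = no-enzyme blanks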
Calb biofilm kill: mixtures killing C. albicans biofilm; inhibition, % at 7.6 µM; 0.02% of 120,000 active; C. albicans biofilm persisters + clotrimazole, fluorescence viability; primary screen in compound mixtures of four per well; AID 1242;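 active = inhibition above 30.3% in the primary screen of four-compound pools, then above 30% when the compound was retested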;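 also: compounds exposed to preformed 24 h biofilms for 48 h; 0% = untreated biofilm control and 100% = clotrimazole plus chlorhexidine kill blank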
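Incubation: 24 h biofilm formation, then 48 h compound exposure, 37 °C | Material: C. albicans biofilms | Buffer or medium: RPMI/MOPS medium, pH 7.0 | Measured by: 2-h Alamar Blue fluorescence, 535/590 nm excitation/emission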
thrombin 1536: thrombin (human) inhibition; P00734; alpha-thrombin, Boc-VPR-AMC fluorogenic substrate cleavage; inhibition, % at 5 µM; 0.26% of 220,000 active;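 active = inhibition at or above 40%; inactive = inhibition below 40%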;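 also: 0% = enzyme with no compound and 100% = wells without enzyme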
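System: human alpha-thrombin protein; Compound dosing: one concentration per compound, 5 µM, with 0.2% DMSO; Timing: reaction at room temperature; Technique: AMC fluorescence, 355/460 nm; Controls: enzyme without compound as high, wells lacking enzyme as low.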
* marks the source's active call; other numbers are inactive results; . = no result shown; ! = a repeat was not active. Rows were chosen to be rich in hits. Some 1.1% of all compounds tested hit in one or more screens of this group.

SMILES | Hep lipid drop | FXIIa inh 1536 | FXIa inh | KLK5 inh | Calb biofilm kill | thrombin 1536
Cc1ccc(S(=O)(=O)N2CCN=C2c2ccccc2)cc1C | -26 | 17 | 22 | 45* | 12 | 24
COc1cc(/C=C(/NC(=O)c2ccccc2)C(=O)N2CCN(C)CC2)c([N+](=O)[O-])cc1OC | 33 | 10 | 5 | 40* | 7 | 19
COc1ncnc2c1sc1nc(-c3ccccc3)c3c(c12)CCCC3 | -17 | -10 | -11 | -6 | 10 | -8
CCN(CC)CCCNCC(=O)Nc1ccc(OC)c(Cl)c1 | 2 | 37 | 40 | 42* | 9 | 11
O=C(COc1ccc([N+](=O)[O-])cc1)NNC(=O)Nc1ccccc1F | 1 | . | . | . | . | .
CCCc1nc2ccccc2c(C(=O)OCC(=O)N2CCc3ccccc32)c1CC | 0 | 37 | 20 | 58* | 23 | 12
CC(=O)c1ccc(Nc2cc(C)nc3c(C)cc(C)cc23)cc1 | -32 | 31 | 26 | 44* | 8 | 11
CN(CC(=O)Nc1ccccc1Br)C(=O)CNC(=O)c1ccc(Oc2ccccc2)cc1 | 10 | . | . | . | . | .
COc1cc(NC(=O)c2cc3ccccc3cc2OC)ccc1NC(=O)c1cccs1 | 1 | . | . | . | . | .
CN1CCN(C(=O)c2ccc3c(=O)n4c(nc3c2)CCCCC4)CC1 | . | 8 | 2 | 42* | . | 13
Cn1c(CNC(=O)Nc2ccccc2Cl)nnc1SCc1ccccc1 | . | 17 | 18 | 43* | . | 25
Cc1ccc(NC(=S)NCCc2ccccc2)nc1 | -16 | 13 | 54* | 10 | 3 | -1
CSC1=C(C#N)C(=O)NC(c2ccc(Cl)cc2)S1 (stereo not drawn) | -18 | 8 | 3 | 2 | 4 | 1
Cc1cc(NC(=O)COC(=O)c2cccc(O)c2)no1 | 20 | 2 | -1 | -2 | 2 | -2
C[C@H](NC(=O)c1nc[nH]c1C(=O)NCC(=O)OCc1ccccc1)c1ccccc1 | -3 | . | . | . | . | .
CCCc1c(O)nc(SCCN(CCC)CCC)[nH]c1=O | . | -1 | 0 | -10 | . | -3
CCOC(=O)c1sc(NC(=O)CSc2nnc(Cc3ccccc3)o2)c(C(=O)OCC)c1C | 1 | 22 | 9 | 74* | . | 12
CCOc1cc(NC(=S)NCCCN2CCOCC2)c(OCC)cc1NC(=O)c1ccccc1 | 8 | 12 | 1 | . | 18 | -1
Cc1cc(C)n(CC2CC(=O)N(c3ccc(Cl)cc3)C2=O)n1 (stereo not drawn) | 4 | 6 | 9 | 2 | 13 | 0
CCNC(=O)/C(C#N)=C/c1c(N(Cc2ccccc2)Cc2ccccc2)nc2ccccn2c1=O | -2 | 7 | -2 | 13 | 11 | -1
Cn1c(N/N=C/c2cccs2)cc(=O)n(C)c1=O | -5 | -4 | 0 | -10 | . | 65*
COc1cccc(OC)c1C(=O)Nc1ccc(S(=O)(=O)N2CCCCC2)cc1 | -1 | . | . | . | . | .
CCOC(=O)/C(C#N)=C/N=c1ccc(C)cn1C | 1 | 104* | 33 | 43* | 4 | 12
Cc1cccc(OCC(O)CN2CCOCC2)c1 (stereo not drawn) | -4 | . | . | . | . | .
CCN(CC)C(=O)CC(c1cc(OC)c(OC)c(OC)c1)c1c(OC)cc(OC)c2ccc(=O)oc12 (stereo not drawn) | 16 | 6 | 1 | 0 | 24 | -2
SMILES | Hep lipid drop | FXIIa inh 1536 | FXIa inh | KLK5 inh | Calb biofilm kill | thrombin 1536
CCOc1cccc(C(=O)Nc2ccc(N3CCN(S(C)(=O)=O)CC3)cc2)c1 | -1 | 3 | -18 | -17 | . | -1
CCOC(=O)Cc1csc(NC(=O)CC(C)(C)CC(=O)O)n1 | -4 | 25 | 59* | 50* | 22 | 10
COCC(=O)n1nc(-c2ccc(C)cc2)nc1NCc1ccc(F)cc1 | -8 | -6 | -6 | -17 | 20 | 79*
Cc1ccc(NC(=O)CN2C(=O)NC3(CCCC3)C2=O)c(Cl)c1 | 1 | . | . | . | . | .
COc1cc(CNc2ncn[nH]2)cc(Br)c1OC | . | 9 | -3 | 71* | . | 6
CCOc1ccc(-n2c(SCC(=O)Nc3cc(C)on3)nnc2-c2c[nH]c3ccccc23)cc1 | 14 | 48* | 18 | 31 | . | 0
O=C1CSC(c2cn(-c3ccccc3)nc2-c2cc3ccccc3oc2=O)N1Cc1ccco1 (stereo not drawn) | . | 8 | 22 | 153* | . | -4
CN(C)S(=O)(=O)Oc1ccsc1C(=O)Nc1cccc(Cl)c1 | . | 47* | 19 | 6 | . | -1
Cc1cccc(N2N=C(C(=O)O)CCC2=O)c1 | 7 | . | . | . | . | .
C=CCNC(=O)/C(C#N)=C\c1cc(Cl)c(O)c(OCC)c1 | -28 | 8 | 8 | 52* | 14 | 48*
COc1ccc(CCc2nc(C)ccc2O)cc1 | -14 | 10 | 4 | 44*! | 9 | 24
CC1CCN(c2oc(-c3ccc(F)cc3)nc2C#N)CC1 | -21 | . | . | . | . | .
CCc1c(C#N)c(SCCC(=O)Nc2ccc(F)cc2)nc2c1C(=O)CC(C)(C)C2 | 30 | -4 | -18 | 6 | . | -4
CN1CCN(S(=O)(=O)c2ccc(Br)s2)CC1 | . | 48* | 3 | 33 | . | 18
NC(=O)C1(N2CCCCC2)CCN(C(=O)CSc2nc3ccccc3s2)CC1 | 0 | 11 | 9 | 59* | . | 26
Cc1cc(C(=O)N(C)CC(=O)Nc2ccc(F)c(F)c2F)no1 | -8 | . | . | . | . | .
O=C(NNc1ccc(Cl)cc1)c1sccc1Cl | -5 | 6 | -5 | -6 | 8 | 1
Cn1cccc1-c1cc(C(=O)N/N=C/c2ccccc2Cl)[nH]n1 | -3 | . | . | . | . | .
CC1(C)CC(=O)c2cnc(NC(=O)CCc3ccccc3)nc2C1 | 1 | 26 | 12 | 86* | . | 14
CCC1CCCCN1Cc1c(O)ccc2c(=O)c(-c3ccccc3)coc12 (stereo not drawn) | -2 | . | . | . | . | .
CCOc1ccc(S(=O)(=O)n2nc(C)cc2C)cc1 | -62 | . | . | . | . | .
O=C(COc1ccccc1)N=C1SC2CS(=O)(=O)CC2N1c1ccc(F)cc1 (stereo not drawn) | -28 | . | . | . | . | .
COCC(=O)n1nc(-c2ccc(Cl)cc2)nc1NCc1ccc(F)cc1 | -30 | 12 | 1 | -9 | . | 51*
CCOC(=O)c1cn(Cc2ccccc2)nn1 | -8 | 50* | 36 | -5 | 18 | -6
O=C(Cn1nnc(-c2cccs2)n1)NCCc1ccccc1 | 1 | 17 | 8 | -13 | 6 | -2
SMILES | Hep lipid drop | FXIIa inh 1536 | FXIa inh | KLK5 inh | Calb biofilm kill | thrombin 1536
CC(=O)N1CCc2cc(S(=O)(=O)CCC(=O)Nc3ccccc3F)ccc21 | -8 | . | . | . | . | .
N#C/C(=C(/O)CN1CCN(c2ccccc2F)CC1)c1nc(-c2ccc(Cl)cc2)cs1 | . | 15 | 4 | -78 | . | 6
N#Cc1cc(C(=O)c2ccccc2O)cn(-c2ccc(Cl)cc2)c1=O | -12 | 8 | 3 | 6 | -10 | 7
CCC(c1nnnn1Cc1cccs1)N1CCN(C2CCCC2)CC1 (stereo not drawn) | -5 | 12 | 9 | 47* | . | 0
COCCCNC(=O)CC1Oc2ccccc2NC1=O (stereo not drawn) | -2 | 11 | 14 | 56* | . | 16
CC(=O)N(CCS(=O)(=O)c1ccc(Cl)cc1)Cc1cccs1 | 28 | 6 | -5 | 3 | 29 | -6
CCN1C(=O)/C(=C\c2ccco2)C(C(=O)OC)=C1C | . | 43* | 25 | 10 | . | 3
